# UBC13 inh: UBC13 polyubiquitin chain formation inhibitors, primary screen, biochemical, TR-FRET, uHTS. inhibition, % at 20 µM. actives 0.47% (n = 330,000); in the data active means inhibition above about 45%, passing the limit was not always enough
# hiPSC survival: enhancers of single-cell hiPSC survival, primary screen, ATPlite luminescence; 100% = ROCK inhibitor wells, 0% = DMSO; survival enhancement, % at 20 µM; actives 0.044% (n = 360,000); AID 602274, 2012; in the data active means survival enhancement above about 18%;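 further: cells exposed to compounds for 16 hours before the ATP read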
# MIN6 prolif: inducers of MIN6 beta-cell proliferation, primary screen, ATP luminescence, uHTS. AID 2380, 2010. proliferation, % at 10 µM. actives 0.29% (n = 330,000). MIN6 cells proliferation, ATPlite luminescence, 48 h; cells starved in 0.2% serum; 100% = growth in 10% serum;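 active means compounds whose signal lies at least 3.5 SD above the mean of all wells on their plate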;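 further: 0% = DMSO-treated cells in low-serum medium and 100% = 10% serum control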
# Apaf1 inhib: inhibitors of human Apaf-1 apoptosome, primary screen, biochemical, DEVD-Rh110 fluorescence, uHTS; actives 0.71% (n = 330,000); reconstituted apoptosome caspase-3 activity; Apoptotic protease-activating factor 1 (Homo sapiens), O14727; inhibition, % at 20 µM; active means inhibition of at least 40% at 20 µM;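 further: plate controls were DMSO wells for no effect and DEVD-CHO caspase inhibitor wells for full effect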
# Target sequence (O14727 whole entry, looked up): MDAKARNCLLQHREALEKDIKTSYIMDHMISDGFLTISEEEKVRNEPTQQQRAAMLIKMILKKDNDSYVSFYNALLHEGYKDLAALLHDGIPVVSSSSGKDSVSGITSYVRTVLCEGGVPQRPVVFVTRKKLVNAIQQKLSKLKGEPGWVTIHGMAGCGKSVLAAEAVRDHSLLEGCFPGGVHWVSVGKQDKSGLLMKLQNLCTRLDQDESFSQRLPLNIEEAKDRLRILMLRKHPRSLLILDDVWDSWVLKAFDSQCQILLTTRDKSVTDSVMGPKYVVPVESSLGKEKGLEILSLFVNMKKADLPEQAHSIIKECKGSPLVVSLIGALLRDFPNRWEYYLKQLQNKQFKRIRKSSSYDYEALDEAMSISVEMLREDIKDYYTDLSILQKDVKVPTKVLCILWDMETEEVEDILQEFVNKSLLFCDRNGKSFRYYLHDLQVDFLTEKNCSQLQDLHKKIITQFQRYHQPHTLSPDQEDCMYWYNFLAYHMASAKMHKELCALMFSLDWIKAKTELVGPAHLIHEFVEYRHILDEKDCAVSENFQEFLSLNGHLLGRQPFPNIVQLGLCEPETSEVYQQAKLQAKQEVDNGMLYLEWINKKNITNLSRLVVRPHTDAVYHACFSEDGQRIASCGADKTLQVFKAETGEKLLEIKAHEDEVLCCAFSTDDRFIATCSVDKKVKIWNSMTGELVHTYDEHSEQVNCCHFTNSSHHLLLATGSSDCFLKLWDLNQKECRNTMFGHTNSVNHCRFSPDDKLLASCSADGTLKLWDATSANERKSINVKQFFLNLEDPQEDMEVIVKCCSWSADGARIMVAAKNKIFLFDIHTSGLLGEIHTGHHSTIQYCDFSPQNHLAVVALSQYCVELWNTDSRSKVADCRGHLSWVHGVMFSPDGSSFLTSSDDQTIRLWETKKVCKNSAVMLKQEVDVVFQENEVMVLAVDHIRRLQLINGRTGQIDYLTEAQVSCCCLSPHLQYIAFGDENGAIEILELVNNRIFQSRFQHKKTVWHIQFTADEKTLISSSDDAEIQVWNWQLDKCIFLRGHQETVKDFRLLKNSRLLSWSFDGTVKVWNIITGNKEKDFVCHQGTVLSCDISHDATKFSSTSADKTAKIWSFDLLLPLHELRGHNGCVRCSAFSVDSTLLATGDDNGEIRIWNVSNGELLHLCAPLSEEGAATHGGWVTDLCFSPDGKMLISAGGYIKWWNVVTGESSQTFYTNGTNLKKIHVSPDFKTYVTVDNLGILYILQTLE
#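 System – cell-free apoptosome with Apaf-1, procaspase-3 and caspase-9 · Buffer or medium – pH 7.5 Hepes buffer with CHAPS, BSA, DTT · Also added – cytochrome c with DEVD-Rh110 · Times – 30 min compound preincubation, 50 min activation, room temperature · Technique – Rh110 fluorescence intensity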
# MPTP inh: mitochondrial permeability transition pore inhibitors, primary screen, biochemical, isolated mouse mitochondria, absorbance; Ca2+ swelling absorbance, 30 min; inhibition, % at 10 µM; actives 1.4% (n = 360,000); AID 602449, 2012;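 active means inhibition of 50% or more, scaled per plate between neutral and stimulator controls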;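 further: 0% = DMSO wells given calcium and 100% = 1 mM EGTA wells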
# Granule exo inh: LAMP-1 surface exposure blockers, TALL-104 cells – cell-based, flow cytometry, MLPCN library, primary screen; inhibition, % at 10 µM; AID 651702, 2012; actives 0.66% (n = 360,000); TALL-104 LAMP-1 surface exposure; cells stimulated with thapsigargin and PMA;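 active means inhibition above about 55%, limit read from the data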
# Apaf-1 inh conf: Apaf-1 inhibitors, single-dose retest, confirmation, biochemical, fluorescence, DEVD-Rh110, 20 µM; inhibition, % at 20 µM; reconstituted apoptosome, caspase-3 DEVD-Rh110 fluorescence; shares compounds with Apaf1 inhib; actives 25% (n = 1,800); AID 504614, 2011;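 active means mean inhibition of at least 40% at 20 µM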;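 further: plate controls were DMSO wells for no effect and DEVD-CHO caspase inhibitor control wells for full effect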
# Rh110 interf inh: Rh110 fluorescence interference by putative Apaf-1 inhibitors, confirmation, artefact control for Apaf-1 inhibitor project, biochemical, 20 µM. shares compounds with Apaf1 inhib. AID 504615, 2011. activation (fluorescence interference), % at 20 µM. quenched caspase reaction. 1,800 tested, under 10 active;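 active means signal rise of 40% or more at 20 µM, treated as a fluorescence artifact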
# Apaf1 inh interf: fluorescence interference of Apaf-1 inhibitor hits, dose response, artefact control for Apaf-1 inhibitor project. shares compounds with Apaf1 inhib. fluorescence interference counterscreen, Apaf-1 assay format. IC50, µM. 460 tested, under 10 active; call rule not given here
# Numbers without * were called inactive; ? = inconclusive; nt = no result given. Sampled rows, rich in hits. Any-hit rate of the full collection: about 3%.
SMILES,UBC13 inh,hiPSC survival,MIN6 prolif,Apaf1 inhib,MPTP inh,Granule exo inh,Apaf-1 inh conf,Rh110 interf inh,others
O=C(Nc1ccc(-c2cccc(F)c2)cc1)C1CCCN(Cc2ccccn2)C1 (configuration not stated),8.9,-0.4,-6.7,40.1*,-2.0,1.7,14.5,-0.2,
Cc1c(C(=O)NCc2cccc([N+](=O)[O-])c2)sc(=O)n1Cc1ccc(C(C)C)cc1,nt,1.3,nt,nt,1.1,7.5,nt,nt,
COc1ccc(S(=O)(=O)N2CCCCC2)cc1NS(=O)(=O)c1ccc(CNC(C)=O)cc1,-3.1,-0.6,-2.9,16.6,-0.5,3.6,nt,nt,
CCOC(=O)c1[nH]cnc1C(=O)N1CCN(C(=O)OC(C)(C)C)CC1,7.7,3.3,0.6,-11.1,0.7,11.7,nt,nt,
CCOc1cc(CNc2ccc3cn[nH]c3c2)ccc1OC,-21.5,-1.5,-1.3,85.5*,0.1,-2.4,49.3*,-2.1,Apaf1 inh interf=>100
CN(C)c1cccc2c1c(NC(=O)Nc1ccccc1)nn2C,0.6,-0.9,-1.9,82.4*,1.8,-0.2,6.2,7.0,
O=C(Nc1ccc2nc(-c3ccco3)c(-c3ccco3)nc2c1)NC1CC1,?,-1.1,-1.2,46.9*,0.9,-0.7,33.1,4.9,
COc1ccc(-n2nc(C(=O)NCC(=O)NC3CCCC(C)C3C)c3ccccc3c2=O)c(OC)c1 (configuration not stated),2.1,-0.5,0.7,55.1*,1.3,12.2,62.4*,2.8,Apaf1 inh interf=>100
Cc1cc(C)cc(NC2=C(N)C(=O)c3ccccc3C2=O)c1,-54.2,-0.2,-3.6,73.7*,1.3,-10.9,21.0,-0.5,
CC(Oc1cccc(Cl)c1)C(=O)Nc1cc(S(=O)(=O)N2CCOCC2)ccc1N1CCCCC1 (configuration not stated),21.5,1.1,-6.9,47.7*,-3.1,12.1,43.5*,3.2,Apaf1 inh interf=>100
c1ccc(OCCSc2nc3ccccc3[nH]2)cc1,12.0,0.7,-2.4,-5.3,-5.6,-0.7,nt,nt,
COc1cc(CNc2ccc(O)cc2)cc(Br)c1OCc1ccccc1,2.1,-0.6,-5.8,20.2,1.3,0.9,nt,nt,
Nc1nnc2c(n1)CCCC2,-21.5,-1.4,0.4,82.8*,1.0,-3.8,72.0*,-26.7,Apaf1 inh interf=>100
CC(C)n1ncc2c(C(=O)Nc3ccc(S(C)(=O)=O)cc3)cc(C3CC3)nc21,-8.3,0.5,-3.9,9.7,-0.8,-8.9,nt,nt,
C[C@H](CO)N1C[C@H](C)[C@@H](CN(C)CC2CCCCC2)Oc2c(NS(=O)(=O)c3ccc(F)cc3)cccc2C1=O,-1.0,2.6,1.2,10.8,-1.6,4.1,nt,nt,
Cc1ccc(C)c2[nH]c(=O)c(C(c3nnnn3Cc3ccco3)N3CCc4ccccc4C3)cc12 (configuration not stated),-21.3,1.4,-2.7,70.6*,-4.1,-2.3,21.6,-2.7,
COc1ccc(-c2c(C#Cc3ccc(N(C)C)cc3)c3ccccc3n2C)cc1,-14.4,-3.3,-5.9,56.7*,1.8,0.2,16.6,5.2,
Cc1ccccc1NC(=O)c1ccccc1NC(=O)c1cccs1,11.8,0.1,4.9,7.7,-0.3,-10.2,nt,nt,
CCC1Nc2ncnc(N3CCN(c4ccccc4)CC3)c2N(Cc2ccccc2)C1=O (configuration not stated),2.4,-0.7,-0.5,60.3*,2.0,-12.9,29.3,13.8,
O=C1C=C(N2CCCCC2)c2ccccc2C1=O,-191.5,-0.3,-6.5,97.6*,11.6,55.2,99.6*,3.1,Apaf1 inh interf=>100
